One may read the inhibition as the change of the read-out against control, counted positive when it falls. Broadly, the half-life is the time needed for the level to fall by half in the phase considered. Read a low half-life as fast loss. Broadly, the IC50 is the point on the concentration scale where inhibition reaches its midpoint.

Activity calls are given as the source filed them.

Consider two molecules from ChEMBL document CHEMBL4334444, “Studies of Jatrogossone A as a Reactive Oxygen Species Inducer in Cancer Cellular Models” (J Nat Prod, 2019).

In data set [1] the test system is B-ALL. Kind of data set: Antiproliferative activity against mouse B-ALL cells harboring Bax/Bak double knockout mutant assessed as reduction in cell viability at 0.1 to 250 uM by CellTiter-Glo assay. It is filed as functional, cell-based. The method, boiled down:
(§1)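 CellTiter-Glo luminescent viability readout. Cells kept at 37 °C under 5% CO2. HMEC primary cells grown in basal medium with growth kit; leukemia lines and murine BCR-ABL (WT, Bax/Bak DKO) cultured per earlier description. Positive controls: staurosporine 25 μM, gambogic acid 10 μM, a toxic quinoline. At least two biological replicates in technical triplicate; luminescence normalized to untreated controls; EC50 computed.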

Data set [2] deals with U2OS. Kind of data set: Antiproliferative activity against human U2OS cells assessed as reduction in cell viability at 0.1 to 250 uM by CellTiter-Glo assay. It is filed as functional, cell-based. The gist of the method:
as §1
Background: ATP-based viability assays read luminescence as a measure of living cells.

In another data set the test system is MDA-MB-231. Kind of data set: Antiproliferative activity against human MDA-MB-231 cells assessed as reduction in cell viability at 0.1 to 250 uM after 48 hrs by propidium iodide staining based fluorescence assay. It is filed as functional. The method, boiled down:
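MDA-MB-231 and SUM149 seeded at 6 × 10^4 to 2 × 10^5 cells/well, cultured 24 h, then exposed for 48 h. Cells fixed in cold methanol, stained with 0.4% propidium iodide, fluorescence imaged. Viability expressed as percent surviving cells relative to vehicle wells.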

In data set [3] the test system is HMEC. As to the kind of experiment: Cytotoxicity against human HMEC cells assessed as reduction in cell viability at 0.1 to 250 uM by CellTiter-Glo assay. It is filed as cell-based. The method, boiled down: as §1
In data set [4] the test system is MCF7. As to the kind of experiment: Induction of apoptosis in human MCF7 cells assessed as increase in cleaved PARP 1 level at 1 to 10 uM after 3 hrs by Western blot analysis. The format is functional, cell-based. The method, boiled down:
(§2)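 Western blot of KOPN-8 and MCF-7 lysates made in RIPA-type buffer (Tris pH 7.5, Triton X-100, deoxycholate, SDS) with protease and phosphatase inhibitors. 30 μg protein per lane was run on 4–12% Bis-Tris SDS-PAGE and transferred to nitrocellulose. Blots were probed for cleaved caspase-7 and PARP-1 and detected with IR-dye secondaries. Menadione served as positive control: 10 μM in KOPN-8, 30 μM in MCF-7. Blots are representative of three independent experiments.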
For orientation: Immunoblotting shows a protein as a band on a membrane.

The subject of data set [5] is KOPN-8. As to the kind of experiment: Induction of mitochondrial membrane potential loss in human KOPN8 cells at 4 uM after 24 hrs by TMRM staining based flow cytometric analysis. It is filed as functional, cell-based. The method, boiled down: (§3)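 TMRM flow cytometry. KOPN-8 (4 × 10^4 or 5 × 10^5 per well) or MCF-7 (2 × 10^4 or 2 × 10^5 per well) were seeded 24 h, then treated 24–48 h. FCCP 10 μM was added 10 min before staining as positive control. Cells were stained with TMRM 100 nM for 0.5 h, then PBS-washed, resuspended in PBS with 1% FBS and analysed by flow cytometry; DAPI flagged compromised cells.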
(In general: A flow cytometer gives signals particle by particle.)

For data set [6], the system named is MCF7. As to the kind of experiment: Induction of mitochondrial membrane potential loss in human MCF7 cells at 4 uM after 24 to 48 hrs by TMRM staining based flow cytometric analysis. The format is functional, cell-based. The gist of the method: as §3
Data set [7] concerns HMEC. Kind of data set: Cytotoxicity against human HMEC cells assessed as cell detachment. It is filed as cell-based.
For data set [8], the system named is KOPN-8. As to the kind of experiment: Upregulation of Trx level in human KOPN8 at 1 uM after 3 to 6 hrs by Western blot analysis. It is filed as functional, cell-based. The method, boiled down:
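Western blot of KOPN-8 or MCF-7 lysates, 30 μg protein per lane on 4–12% Bis-Tris SDS-PAGE and transferred to nitrocellulose. Blots were probed with an oxidative stress defense antibody cocktail (catalase, SOD1, Trx, smooth muscle actin) and tubulin, and detected with IR-dye secondaries on a LI-COR Odyssey.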

Data set [9] can be described thus: Half life in human liver microsomes. It is filed as ADME, Microsome.
Data set [10] has as its system B-ALL. As to the kind of experiment: Antiproliferative activity against mouse B-ALL cells harboring Bax/Bak double knockout mutant assessed as reduction in cell viability at 1 to 10 uM by CellTiter-Glo assay. The format is functional, cell-based. The method, boiled down: as §1
For data set [11], the system named is KOPN-8. Kind of data set: Antiproliferative activity against human KOPN8 cells assessed as reduction in cell viability at 1 to 10 uM by CellTiter-Glo assay. It is filed as functional, cell-based. The gist of the method:
as §1

In a further data set the test system is SEM cells. Kind of data set: Antiproliferative activity against human SEM cells assessed as reduction in cell viability at 1 to 10 uM by CellTiter-Glo assay. The format is functional, cell-based. The gist of the method: as §1
In data set [12] the test system is KOPN-8. As to the kind of experiment: Cell cycle arrest in human KOPN8 cells assessed as decrease in accumulation at S phase at 10 uM incubated for 24 hrs by propidium iodide staining based flow cytometric analysis relative to control. The format is functional. As to conditions: KOPN-8, 24 h. The gist of the method:
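KOPN-8 plated at 1.00 × 10^6 cells/plate, held 12 h at 37 °C, treated 24 h at 10 μM; DMSO vehicle and 2 μM staurosporine as controls. Cells fixed in cold methanol, RNase-treated, stained with PI (50 μg/mL); cell-cycle distribution by flow cytometry.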

The subject of data set [13] is KOPN-8. As to the kind of experiment: Induction of apoptosis in human KOPN8 cells assessed as increase in late apoptotic cells at 10 uM after 24 hrs by Annexin V-FITC and propidium iodide staining based flow cytometry relative to control. It is filed as functional. The method, boiled down: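 KOPN-8 cells were plated at 1.00 × 10^6 per plate and held 12 h at 37 °C, then treated 24 h; positive control 2 μM staurosporine, vehicle DMSO. Cells were stained with Annexin V-FITC and PI and analysed by flow cytometry (FACSCalibur). Profiles are representative of three independent biological replicates.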

The subject of data set [14] is KOPN-8. As to the kind of experiment: Decrease in cell viability in human KOPN8 cells incubated for 24 hrs by GF-AFC reagent based ApoTox-Glo triplex assay. The format is functional. The method, boiled down: (§4)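 ApoTox-Glo Triplex: cells held 12 h at 37 °C, then treated 24 h (100−0.15 μM). Viability/cytotoxicity reagent added, shaken, 30 min at 37 °C; viability read as GF-AFC fluorescence at 400Ex/505Em. Caspase-Glo 3/7 then added, 0.5 h at room temperature, luminescence read. Mean ± SEM of three independent experiments.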

The subject of data set [15] is U2OS. Kind of data set: Decrease in cell viability in human U2OS cells incubated for 24 hrs by GF-AFC reagent based ApoTox-Glo triplex assay. It is filed as functional. The gist of the method: as §4
Data set [16] has as its system KOPN-8. As to the kind of experiment: Induction of apoptosis in human KOPN8 cells assessed as increase in cleaved PARP 1 level at 1 to 100 uM after 24 hrs by Western blot analysis. The format is functional, cell-based. The gist of the method: as §2
Data set [17] relates to B-ALL. Kind of data set: Cytotoxicity against BCR-ABL p185-positive mouse B-ALL cells overexpressing human BFL-1 assessed as inhibition of cell viability after 24 hrs by AnnexinV-FITC/propidium iodide staining based flow cytometric analysis. The format is functional.
The subject of data set [18] is B-ALL. Kind of data set: Cytotoxicity against BCR-ABL p185-positive mouse B-ALL cells transfected with empty vector assessed as inhibition of cell viability after 24 hrs by AnnexinV-FITC/propidium iodide staining based flow cytometric analysis. It is filed as functional.
Data set [19] is described as follows: Stability in CH3CN assessed as micheal adduct formation by measuring intact compound incubated for 16 hrs in presence of NAC by NMR analysis. The format is physicochemical.
Data set [20] is described as follows: Stability in DMSO assessed as micheal adduct formation by measuring intact compound incubated for 16 hrs in presence of glutathione by NMR analysis. It is filed as physicochemical.
Data set [21] concerns MCF7. As to the kind of experiment: Upregulation of Trx level in human MCF7 after 3 to 6 hrs by Western blot analysis. The format is functional, cell-based. The method, boiled down: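 MCF-7 cells were exposed to compound for 3 or 6 h. Lysates were made in Tris-HCl pH 7.5 RIPA-type buffer with protease/phosphatase inhibitors and quantified by BCA. 30 μg protein per lane was run on 4–12% Bis-Tris SDS-PAGE in MES and transferred to nitrocellulose. Blots were probed for thioredoxin with tubulin as reference, detected with IR-dye secondaries (1:15 000) and scanned on an infrared imager.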

Take `CC1=C2CC(C)(C)/C=C/C(=O)/C(C)=C\C3=C[C@H](C)C[C@]3(O2)C1=O` [JATROPHONE]: the inhibition result with B-ALL [1], in the data set on U2OS [2] and in the data set on MDA-MB-231 was “Active” each time. Further, the Activity entry in the data set with HMEC [3] and in the data set on HMEC [7] was “Toxic” in each case. Also, the outcome in the data set with MCF7 [4], with KOPN-8 [5] and with KOPN-8 [8] was Active. The result in the data set with MCF7 [6] was inactive.

On to `CC(=O)O[C@H]1/C2=C/[C@@H](C)C(=O)C[C@H]3[C@@H](/C=C(\C)C(=O)[C@H]2C[C@H]1C)C3(C)C`, for which the half-life in data set [9] is 31 min. The inhibition result in the data set with B-ALL [10], in the data set on KOPN-8 [11] and in the data set on SEM cells was “Active” throughout. Moreover, the inhibition at 10 µM in the data set on KOPN-8 [12] amounted to 5%. Also, the Activity with KOPN-8 [13] was 15%; with MCF7 [21], “Dose-dependent effect”. The inhibition entry in the data set on KOPN-8 [14] and in the data set on U2OS [15] was “Dose-dependent effect” throughout. Further, the outcome in the data set on KOPN-8 [16] was Active. In addition, the IC50 was found to be 4.26 µM in the data set with B-ALL [17] and 4.57 µM in the data set with B-ALL [18]. Besides, the Stability result in [19] and in [20] was “Stable” throughout.
